From ChEMBL document CHEMBL1133762, “Aureobasidins: structure-activity relationships for the inhibition of the human MDR1 P-glycoprotein ABC-transporter” (J Med Chem, 2000)
pIC50: −log10 of the molar value. ≈ marks a conversion by molar mass, not a printed value. Square brackets hold non-standard residues; d marks the D form. Peptide text beside a SMILES is read from it. Hmp(2R,3S) = CC[C@H](C)[C@@H](O)C(=O)O; NMeVal(β-OH) = CN[C@H](C(=O)O)C(C)(C)O; NMeF = CN[C@@H](Cc1ccccc1)C(=O)O; NMeV = CN[C@H](C(=O)O)C(C)C

Columns and labels:
[1] = Antifungal activity was determined by its potency compared with that of AbA. Value is determined as ratio of AbA to the analogue.; assay type: functional
Method in brief: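 Agar dilution MIC against S. cerevisiae ATCC 9763 on Sabouraud–dextrose agar plates containing graded compound concentrations. A loopful of about 5 × 10⁷ cells/mL suspension was streaked on the surface, and plates were incubated at 30 °C for 3 days. MIC was the lowest concentration with no detectable growth. The value is the AbA/analogue activity ratio.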

[2] = target: T1, ATP-dependent translocase ABCB1 (Homo sapiens, UniProt P08183)
T1 sequence (P08183 whole entry): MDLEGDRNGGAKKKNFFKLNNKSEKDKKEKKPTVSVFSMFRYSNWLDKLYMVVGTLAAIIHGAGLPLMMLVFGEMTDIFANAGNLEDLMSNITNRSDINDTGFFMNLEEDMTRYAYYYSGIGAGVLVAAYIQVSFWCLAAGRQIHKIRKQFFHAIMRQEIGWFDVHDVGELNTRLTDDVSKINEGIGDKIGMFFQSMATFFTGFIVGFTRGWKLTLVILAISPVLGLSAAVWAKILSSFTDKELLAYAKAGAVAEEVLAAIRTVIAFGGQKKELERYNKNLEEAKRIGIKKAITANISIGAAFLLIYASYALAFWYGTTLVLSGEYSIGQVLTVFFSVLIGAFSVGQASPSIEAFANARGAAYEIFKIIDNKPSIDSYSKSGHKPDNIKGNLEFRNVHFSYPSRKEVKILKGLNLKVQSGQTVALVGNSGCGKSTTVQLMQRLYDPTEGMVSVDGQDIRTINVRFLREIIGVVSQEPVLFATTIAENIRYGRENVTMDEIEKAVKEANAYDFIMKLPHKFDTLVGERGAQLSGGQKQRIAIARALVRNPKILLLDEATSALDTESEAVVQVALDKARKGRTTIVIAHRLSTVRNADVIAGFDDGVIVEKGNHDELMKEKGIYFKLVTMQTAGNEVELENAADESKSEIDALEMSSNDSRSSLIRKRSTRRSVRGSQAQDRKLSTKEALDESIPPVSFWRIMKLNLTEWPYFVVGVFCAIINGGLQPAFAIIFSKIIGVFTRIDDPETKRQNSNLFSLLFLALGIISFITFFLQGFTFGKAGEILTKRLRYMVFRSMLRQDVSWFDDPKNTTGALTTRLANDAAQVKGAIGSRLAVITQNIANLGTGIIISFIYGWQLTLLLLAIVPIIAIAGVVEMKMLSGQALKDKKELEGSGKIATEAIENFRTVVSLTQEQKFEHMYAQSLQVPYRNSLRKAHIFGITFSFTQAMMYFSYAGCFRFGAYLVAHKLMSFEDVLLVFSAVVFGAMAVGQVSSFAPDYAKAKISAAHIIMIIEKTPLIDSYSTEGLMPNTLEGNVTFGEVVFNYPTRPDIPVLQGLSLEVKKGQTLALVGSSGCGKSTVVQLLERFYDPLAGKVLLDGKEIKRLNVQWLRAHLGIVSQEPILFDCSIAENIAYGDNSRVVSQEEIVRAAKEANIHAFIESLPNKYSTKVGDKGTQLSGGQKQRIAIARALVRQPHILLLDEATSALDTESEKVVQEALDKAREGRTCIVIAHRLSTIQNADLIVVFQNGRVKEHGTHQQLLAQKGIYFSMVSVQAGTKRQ

[3] = target: T1, ATP-dependent translocase ABCB1; assay: (§1) Human MDR1 Pgp inhibitory activity by using standard calcein-AM efflux method with the human leukemia CEM cells.; assay type: cell-based, CCRF-CEM
[4] = target: P-glycoprotein (ABCB1, MDR1) (Homo sapiens, UniProt P08183); assay: as §1; assay type: cell-based, CCRF-CEM; conditions: probe calcein-AM
Chain of P-glycoprotein (ABCB1, MDR1) (P08183 whole entry): as above

Saccharomyces cerevisiae [5] = assay: Minimum growth-inhibitory concentration against Saccharomyces cerevisiae ATCC 9763 by agar dilution method by the suspension of a fungi containing ~5 x 10e (7) cells/mL.; assay type: functional
Method in brief: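 Agar dilution on Sabouraud–dextrose agar plates with graded compound concentrations. A loopful of yeast suspension (about 5 × 10⁷ cells/mL) was streaked on the surface. Plates were incubated at 30 °C for 3 days. MIC is the lowest concentration with no detectable growth.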

[6] = target: T1, ATP-dependent translocase ABCB1; assay: Direct comparison of the antifungal activities with the relative Pgp-inhibitory potencies, calculated by comparing ug/mL IC50(or IC20).; assay type: functional
Saccharomyces cerevisiae [7] = assay: Relative antifungal activity (against Saccharomyces cerevisiae) compared to AbA

SMILES	AbA/analogue ratio [1]	pIC50 [2]	pIC50 [3]	IC20 [4]	MIC (Saccharomyces cerevisiae [5])	Pgp AbA/analogue ratio [6]	antifungal AbA/analogue ratio (Saccharomyces cerevisiae [7])
CC[C@@H](C)[C@@H]1NC(=O)[C@@H]2CCCN2C(=O)[C@H](Cc2ccccc2)N(C)C(=O)[C@H](Cc2ccccc2)NC(=O)[C@H](C(C)C)N(C)C(=O)[C@@H]([C@@H](C)CC)OC(=O)CN(C)C(=O)[C@H](CC(C)C)NC(=O)[C@H](C(C)C)N(C)C1=O	<0.016						
CC[C@@H](C)[C@@H]1NC(=O)[C@@H]2CCCN2C(=O)[C@H](Cc2ccccc2)N(C)C(=O)[C@H](Cc2ccccc2)NC(=O)[C@H](C(C)C)N(C)C(=O)[C@@H]([C@H](C)CC)OC(=O)[C@H](C(C)(C)O)N(C)C(=O)[C@H](CC(C)C)NC(=O)[C@H](C(C)C)N(C)C1=O [AUREOBASIDIN A]		5.64					
CC[C@H](C)[C@@H]1NC(=O)[C@@H]2CCCN2C(=O)[C@@H](Cc2ccccc2)N(C)C(=O)[C@H](Cc2ccccc2)NC(=O)[C@H](C(C)C)N(C)C(=O)[C@@H]([C@@H](C)CC)OC(=O)[C@H](C(C)(C)O)N(C)C(=O)[C@H](CC(C)C)NC(=O)[C@H](C(C)C)N(C)C1=O			5.56	910 nM	0.2 µg/mL (≈ 0.182 µM)		
CC[C@@H](C)[C@@H]1NC(=O)[C@@H]2CCCN2C(=O)[C@H](Cc2ccccc2)N(C)C(=O)[C@H](Cc2ccccc2)NC(=O)[C@H](C(C)C)N(C)C(=O)[C@@H](C(C)C)OC(=O)[C@H](C(C)(C)O)N(C)C(=O)[C@H](CC(C)C)NC(=O)[C@H](C(C)C)N(C)C1=O			5.96	340 nM		2.1	1
CC[C@H](C)[C@@H]1NC(=O)[C@@H]2CCCN2C(=O)[C@@H](C)N(C)C(=O)[C@H](Cc2ccc(O)cc2)NC(=O)[C@H](C(C)C)N(C)C(=O)[C@@H]([C@@H](C)CC)OC(=O)[C@H](C(C)(C)O)N(C)C(=O)[C@H](CC(C)C)NC(=O)[C@H](C(C)C)N(C)C1=O			5.24	2120 nM	25 µg/mL (≈ 24 µM)	0.4	
CC[C@H](C)[C@@H]1NC(=O)[C@H]2CCCN2C(=O)[C@H](Cc2ccccc2)N(C)C(=O)[C@H](Cc2ccccc2)NC(=O)[C@H](C(C)C)N(C)C(=O)[C@@H]([C@@H](C)CC)OC(=O)[C@H](C(C)(C)O)N(C)C(=O)[C@H](CC(C)C)NC(=O)[C@H](C(C)C)N(C)C1=O			< 5.57	1360 nM	1.6 µg/mL (≈ 1.45 µM)		
CC[C@H](C)[C@@H]1NC(=O)[C@@H]2CCCN2C(=O)[C@@H](C)N(C)C(=O)[C@H](CO)NC(=O)[C@H](C(C)C)N(C)C(=O)[C@@H]([C@@H](C)CC)OC(=O)[C@H](C(C)(C)O)N(C)C(=O)[C@H](CC(C)C)NC(=O)[C@H](C(C)C)N(C)C1=O			< 4.51	> 31000 nM	> 25 µg/mL	< 0.1	< 0.016
CC[C@H](C)[C@@H]1NC(=O)[C@@H]2CCCN2C(=O)[C@@H](C)N(C)C(=O)[C@H](Cc2ccc(OCC3CCCCC3)cc2)NC(=O)[C@H](C(C)C)N(C)C(=O)[C@@H]([C@@H](C)CC)OC(=O)[C@H](C(C)(C)O)N(C)C(=O)[C@H](CC(C)C)NC(=O)[C@H](C(C)C)N(C)C1=O			5.68	640 nM	1.6 µg/mL (≈ 1.41 µM)	1	0.25
CC[C@H](C)[C@@H]1NC(=O)[C@@H]2CCCN2C(=O)[C@H](Cc2ccccc2)N(C)C(=O)[C@H](Cc2ccccc2)NC(=O)[C@H](C(C)C)N(C)C(=O)[C@@H]([C@@H](C)CC)OC(=O)[C@H](C(C)(C)O)N(C)C(=O)[C@H](CC(C)C)NC(=O)[C@@H](C(C)C)N(C)C1=O			< 5.56	1800 nM	> 25 µg/mL		
CC[C@H](C)[C@H]1OC(=O)[C@H](C(C)(C)O)N(C)C(=O)[C@H](CC(C)C)NC(=O)[C@H](C(C)C)N(C)C(=O)[C@H](C(C)C)NC(=O)[C@@H]2CCCN2C(=O)[C@H](Cc2ccccc2)N(C)C(=O)[C@H](Cc2ccccc2)NC(=O)[C@H](C(C)C)N(C)C1=O (cyclo(F[NMeF]PV[NMeV]L[NMeVal(β-OH)][Hmp(2R,3S)][NMeV]))			5.89	410 nM	0.4 µg/mL (≈ 0.368 µM)	1.8	
